Experimental data published in ChEMBL document CHEMBL4715923, “Investigation on the Anticancer Activity of Symmetric and Unsymmetric Cyclic Sulfamides” (ACS Med Chem Lett, 2021).
Activity calls are given as the source filed them. The rule behind the calls is not given here.

What was measured:
Coagulation factor X = Coagulation factor X (Homo sapiens, UniProt P00742); assay: Inhibition of human factor Xa using […] as substrate by chromogenic assay
[1] = tested on: Panel NCI-60 (60 carcinoma cell lines); assay: Cytotoxicity against human Panel NCI-60 (60 carcinoma cell lines) assessed as reduction in cell growth incubated for 48 hrs by SRB assay; type: functional, cell-based
Outline: (§1)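 Cells kept in RPMI 1640 with 5% FBS and 2 mM L-glutamine at 37 °C in 5% CO2, periodically tested for Mycoplasma. After plating, cells were held 1 day without drug, and time-zero plates were read. Compounds in DMSO were added at 10^-4 to 10^-8 M (five 10-fold steps), with DMSO-only controls, for 48 h. Cells were then TCA-fixed and stained with sulforhodamine B, and absorbance was read. GI50 was derived from time-zero, control and treated absorbances; LC50 is the mean of two independent experiments.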

RPMI-8226 = assay: Cytotoxicity against human RPMI-8226 cells assessed as reduction in cell growth incubated for 48 hrs by SRB assay; type: functional, cell-based; outline: as §1
A549 [2] = assay: Inhibition of cell migration in human A549 cells incubated for 24 hrs by phase contrast microscopy based relative wound healing/cell migration assay to control; type: functional; details: dose 0-50 µM
Outline: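 Scratches were made in A549 monolayers. Cells were then grown in medium containing compound (0–50 μM) or DMSO vehicle, and wound closure was imaged by phase-contrast microscopy.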

A549 [3] = assay: Cytotoxicity against human A549 cells assessed as reduction in cell growth at 10 uM incubated for 36 hrs by MTT assay relative to control; type: functional
Outline: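 A549 cells were treated with 10 μM compound or DMSO vehicle, and growth inhibition was followed over time, with a 36 h time point.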

HCT-116 = assay: Cytotoxicity against human HCT-116 cells assessed as reduction in cell growth incubated for 48 hrs by SRB assay; type: functional, cell-based; outline: as §1
A549 [4] = assay: Induction of cell cycle arrest in human A549 cells assessed as increase in subG1 phase accumulation incubated for 48 hrs by PI based flow cytometry; type: functional
Outline: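 A549 cells were exposed for 48 h, stained with propidium iodide and analysed by flow cytometry for cell cycle distribution and the sub-G1 (dead cell) fraction.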

A549 [5] = assay: Cytotoxicity against human A549 cells assessed as loss of cell morphological changes at 1 uM; type: functional, cell-based
Outline: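 A549 cells grown overnight were exposed to 1 μM compound or DMSO vehicle, and changes in cell morphology were recorded.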

SF-295 = assay: Cytotoxicity against human SF-295 cells assessed as reduction in cell growth incubated for 48 hrs by SRB assay; type: functional, cell-based; outline: as §1
A549 [6] = assay: Induction of apoptosis in human A549 cells assessed as effect on caspase activation; type: functional, cell-based
A549 [7] = assay: Induction of cellular senescence in human A549 cells assessed as increase in SA-beta-Gal accumulation in cells at 10 to 50 uM incubated for overnight by microscopic analysis; type: functional, cell-based; details: dose 10-50 µM
MDA-MB-468 = assay: Cytotoxicity against human MDA-MB-468 cells assessed as reduction in cell growth incubated for 48 hrs by SRB assay; type: functional, cell-based; outline: as §1
PC-3 = assay: Cytotoxicity against human PC-3 cells assessed as reduction in cell growth incubated for 48 hrs by SRB assay; type: functional, cell-based; outline: as §1
A549 [8] = assay: Inhibition of colony formation in human A549 cells grown under anchorage-independent soft-agar condition incubated for 9 days and subsequent media replenishment for every 3 days by crystal violet staining based light microscopy assay; details: dose 10-50 µM, time 9.0 day
OVCAR-4 = assay: Cytotoxicity against human OVCAR-4 cells assessed as reduction in cell growth incubated for 48 hrs by SRB assay; type: functional, cell-based; outline: as §1

Chain of Coagulation factor X (P00742 41-179 limits assumed): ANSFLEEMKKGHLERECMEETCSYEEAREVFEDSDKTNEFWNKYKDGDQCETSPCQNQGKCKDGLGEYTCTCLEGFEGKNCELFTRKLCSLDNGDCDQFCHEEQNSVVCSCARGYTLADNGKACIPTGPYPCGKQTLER
Chain of Coagulation factor X (P00742 235-488 limits assumed): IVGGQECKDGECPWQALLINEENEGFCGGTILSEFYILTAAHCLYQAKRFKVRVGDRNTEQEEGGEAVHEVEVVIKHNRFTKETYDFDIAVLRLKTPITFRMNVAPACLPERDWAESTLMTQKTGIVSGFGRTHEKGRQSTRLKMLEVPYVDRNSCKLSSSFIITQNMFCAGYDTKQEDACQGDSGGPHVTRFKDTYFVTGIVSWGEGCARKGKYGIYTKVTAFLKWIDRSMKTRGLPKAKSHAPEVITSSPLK

**Q.** How did the IC50 (Coagulation factor X) turn out when `CC(=N)N1CCC(Oc2ccc3c(c2)C(=O)NS(=O)(=O)N3Cc2ccc3ccc(C(=N)N)cc3c2)CC1` was run?
**A.** 400 pM

**Q.** For `O=S1(=O)N(Cc2ccccc2)[C@@H](Cc2ccccc2)[C@H](O)[C@H](O)[C@H](Cc2ccccc2)N1Cc1ccccc1`, which inhibition [1] is on record?
**A.** Active

**Q.** What about the inhibition (RPMI-8226) of the same compound?
**A.** Active

**Q.** Which inhibition [1] does the source give for `O=S1(=O)N(Cc2ccccc2)[C@H](Cc2ccccc2)[C@H](O)[C@H](O)[C@@H](Cc2ccccc2)N1Cc1ccccc1` here?
**A.** Active

**Q.** And the inhibition (RPMI-8226)?
**A.** Active

**Q.** With `O=S1(=O)N(Cc2ccccc2)[C@@H](Cc2ccccc2)C=C[C@H](Cc2ccccc2)N1Cc1ccccc1` as the compound, how does the “inhibition (INH)” value (A549 [2]) read?
**A.** 50%

**Q.** And the inhibition at 10 µM (A549 [3])?
**A.** 50%

**Q.** And the inhibition (HCT-116)?
**A.** Active

**Q.** And the Activity (A549 [4])?
**A.** Active

**Q.** What about the Activity (A549 [5]) of the same compound?
**A.** Active

**Q.** What about the inhibition (SF-295) of the same compound?
**A.** Active

**Q.** And the Activity (A549 [6])?
**A.** inactive

**Q.** What about the Activity (A549 [7]) of the same compound?
**A.** Active

**Q.** And the inhibition (MDA-MB-468)?
**A.** Active

**Q.** And the inhibition (PC-3)?
**A.** Active

**Q.** What about the inhibition (A549 [8]) of the same compound?
**A.** Dose-dependent effect

**Q.** What about the inhibition (OVCAR-4) of the same compound?
**A.** Active

**Q.** With `O=S1(=O)N(Cc2ccccc2)[C@@H](Cc2ccccc2)[C@@H]2O[C@@H]2[C@H](Cc2ccccc2)N1Cc1ccccc1` as the compound, how does the inhibition [1] read?
**A.** Active

**Q.** What about the inhibition (RPMI-8226) of the same compound?
**A.** Active
